Laboratory results reported in ChEMBL document CHEMBL1629588, “Ambuic acid inhibits the biosynthesis of cyclic peptide quormones in gram-positive bacteria” (Antimicrob Agents Chemother, 2009).
Calls of active or inactive are those of the source. No cut-off for these calls is given here.

Columns and labels:
Staphylococcus aureus [1] = assay: Inhibition of hemolysin production in Staphylococcus aureus 12600T assessed as decrease in hemolytic zone on sheep blood agar at 5 mM after 16 to 48 hrs […]; type: functional, organism-based; details: TDE = time-dependent effect
Method in brief: (§1)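 Inhibitor in 50% acetonitrile (5 µl) spotted on sheep blood agar and dried. Plate incubated at 37°C; hemolytic clearance zone around colonies observed and photographed at 16, 24 and 48 h.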

Staphylococcus aureus [2] = assay: Inhibition of hemolysin production in Staphylococcus aureus 12600T assessed as decrease in hemolytic zone on sheep blood agar at 10 mM after 16 to 48 hrs […]; type: functional, organism-based; details: TDE = time-dependent effect; method in brief: as §1
Enterococcus faecalis [3] = assay: Antimicrobial activity against Enterococcus faecalis OG1RF assessed as growth inhibition at <1 mM after 5 hrs; type: functional
Method in brief: (§2)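 E. faecalis OG1RF overnight culture (3 µl) inoculated into 0.5 ml THB with sample, grown 5 h at 37°C. Growth read as OD660. Supernatant (25 µl, after 9,100 x g spin) mixed with 0.5 ml azocoll suspension, 4 h at 170 rpm, centrifuged, gelatinase read as OD540. Duplicate experiments, mean ± SD.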

Staphylococcus aureus [4] = assay: Inhibition of hemolysin production in Staphylococcus aureus 12600T assessed as decrease in hemolytic zone on sheep blood agar at 20 mM after 16 to 48 hrs […]; type: functional, organism-based; details: TDE = time-dependent effect; method in brief: as §1
Listeria innocua [5] = assay: Inhibition of quormone LsrD826 biosynthesis in Listeria innocua ATCC 33090T at 100 uM by LC/MS analysis; type: functional, organism-based
Method in brief: (§3)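 L. innocua ATCC 33090T overnight culture (25 µl) grown 15 h in 5 ml chemically defined medium. Filtered supernatant loaded on C18 cartridge, washed with 10% acetonitrile/0.1% TFA, eluted with 60% acetonitrile/0.1% TFA. Eluate analysed by LC/MS monitoring m/z 699 (LsrD698) and m/z 827 (LsrD826).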

Enterococcus faecalis [6] = assay: Inhibition of gelatinase production in Enterococcus faecalis OG1RF at <1 mM after 5 hrs; type: functional; method in brief: as §2
Staphylococcus aureus [7] = assay: Inhibition of quormone AIP-I biosynthesis in Staphylococcus aureus 12600T at 50 uM by LC/MS analysis; type: functional, organism-based
Method in brief: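 S. aureus 12600T overnight culture (20 µl) inoculated into 2 ml TSB-YE, grown 15 h. Filtered (0.22 µm) supernatant (40 µl) analysed by C18 LC/ESI-TOF MS, 20–40% acetonitrile in 0.05% TFA, 0.2 ml/min, 30°C. Extracted ion chromatogram at m/z 961–962.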

Staphylococcus aureus [8] = assay: Inhibition of hemolysin production in Staphylococcus aureus 12600T assessed as decrease in hemolytic zone on sheep blood agar at 5 to 20 mM upto 48 hrs […]; type: functional, organism-based; method in brief: as §1
Enterococcus faecalis [9] = assay: Inhibition of GBAP biosynthesis in Enterococcus faecalis OU510 harboring pQU2200 and pQU2301 assessed as proteolytic processing of Hexahistidine-tagged FsrD after 5 hrs by Western blot analysis; type: functional, organism-based
Method in brief: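 OU510 carrying pQU2200 (FsrB') and pQU2301 (His6-tagged FsrD) inoculated (6 µl overnight culture) into 1.0 ml THB with inhibitor at various concentrations. Nisin added at 2 h to induce, cells harvested 3 h later. Cells boiled in SDS-PAGE sample buffer; extracts analysed by Western blot with anti-His-tag antibody. Supernatant GBAP activity read by OU510 gelatinase induction.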

Enterococcus faecalis [10] = assay: Inhibition of gelatinase production in GBAP-negative Enterococcus faecalis OU510 at 100 uM after 5 hrs in presence of GBAP; type: functional, organism-based
Method in brief: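 Overnight E. faecalis OU510 (3 µl) grown 5 h in 0.5 ml THB containing 100 µM inhibitor plus synthetic GBAP at various concentrations. Supernatant gelatinase measured by azocoll assay (OD540), growth by OD660. Duplicate experiments; gelatinase/growth ratio computed per experiment and averaged.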

Listeria innocua [11] = assay: Inhibition of quormone LsrD698 biosynthesis in Listeria innocua ATCC 33090T at 100 uM by LC/MS analysis; type: functional, organism-based; method in brief: as §3
Enterococcus faecalis [12] = assay: Inhibition of gelatinase production in Enterococcus faecalis OG1RF after 5 hrs; type: functional; method in brief: as §2
Staphylococcus aureus [13] = assay: Inhibition of agr quorom sensing in Staphylococcus aureus 8325-4 harboring pSB2035 assessed as […] at 50 to 200 uM after 7 hrs by GFP assay; type: functional, organism-based
Method in brief: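 S. aureus 8325-4(pSB2035) washed and serially subcultured (1/20 twice, 2 h each), then diluted 1/50 into 200 µl medium with inhibitor, shaken 7 h. OD620 read; cells washed twice in PBS, GFP fluorescence read (ex 490/em 525 nm). Triplicate, mean ± SD. Quenching control: 200 µM added to washed untreated cells, fluorescence followed 15 min.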

Staphylococcus aureus [14] = assay: Inhibition of agr quorom sensing in Staphylococcus aureus 8325-4 harboring pSB2035 assessed as […] at 50 to 200 uM after 7 hrs by GFP fluorescence reporter gene assay

With `CCCCC/C=C/C1=C(CO)[C@H](O)[C@H]2O[C@@]2(C/C=C(\C)C(=O)O)C1=O` [AMBUIC ACID] the inhibition (Staphylococcus aureus [1]) was “tde”, the inhibition (Staphylococcus aureus [2]) was “tde” and the Activity (Enterococcus faecalis [3]) was “inactive”. For the same compound, the inhibition (Staphylococcus aureus [4]) was “tde”, the inhibition (Listeria innocua [5]) was “Active” and the Activity (Enterococcus faecalis [6]) was “Active”. The inhibition (Staphylococcus aureus [7]) was “Active”, the inhibition (Staphylococcus aureus [8]) was “Dose-dependent effect” and the inhibition (Enterococcus faecalis [9]) was “Active”. For the same compound, the inhibition (Enterococcus faecalis [10]) was “inactive”, the inhibition (Listeria innocua [11]) was “Active” and the IC50 (Enterococcus faecalis [12]) was 10 µM. For the same compound, the inhibition (Staphylococcus aureus [13]) was “Active” and the inhibition (Staphylococcus aureus [14]) was “Active”.
